# Measured values of several laboratories.
# Compare with care: the assays were run in different laboratories.
# Target: Ephrin type-A receptor 8 (EPHA8, Homo sapiens, UniProt P29322)
# One construct used (P29322 1-1005): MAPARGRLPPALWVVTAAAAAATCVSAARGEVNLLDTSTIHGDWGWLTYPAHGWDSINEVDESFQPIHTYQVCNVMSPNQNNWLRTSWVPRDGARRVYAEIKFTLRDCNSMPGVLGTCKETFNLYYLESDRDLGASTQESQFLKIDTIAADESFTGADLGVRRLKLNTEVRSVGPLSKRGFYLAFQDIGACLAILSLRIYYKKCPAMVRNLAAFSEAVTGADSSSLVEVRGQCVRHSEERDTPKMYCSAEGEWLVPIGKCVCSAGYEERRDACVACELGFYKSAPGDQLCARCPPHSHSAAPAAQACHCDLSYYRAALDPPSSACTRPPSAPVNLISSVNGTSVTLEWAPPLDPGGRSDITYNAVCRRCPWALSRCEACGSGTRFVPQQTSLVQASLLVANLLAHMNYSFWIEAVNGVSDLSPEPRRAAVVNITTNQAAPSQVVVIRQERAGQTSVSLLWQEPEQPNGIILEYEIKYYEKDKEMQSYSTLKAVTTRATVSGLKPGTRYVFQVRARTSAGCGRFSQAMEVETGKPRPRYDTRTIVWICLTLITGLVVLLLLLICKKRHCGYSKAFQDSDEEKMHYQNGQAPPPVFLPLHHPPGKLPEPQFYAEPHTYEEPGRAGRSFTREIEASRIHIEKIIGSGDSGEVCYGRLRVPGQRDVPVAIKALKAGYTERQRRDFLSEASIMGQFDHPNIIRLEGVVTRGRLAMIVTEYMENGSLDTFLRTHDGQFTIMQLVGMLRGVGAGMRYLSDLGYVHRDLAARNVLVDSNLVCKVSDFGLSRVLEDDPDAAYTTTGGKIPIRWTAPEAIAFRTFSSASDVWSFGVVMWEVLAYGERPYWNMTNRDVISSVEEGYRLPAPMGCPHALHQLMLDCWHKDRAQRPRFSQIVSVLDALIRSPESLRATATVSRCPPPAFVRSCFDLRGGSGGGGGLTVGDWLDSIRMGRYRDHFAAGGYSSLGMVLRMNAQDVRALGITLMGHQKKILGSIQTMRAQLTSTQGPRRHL
SMILES,effect on,action,method,tested at,endpoint,value
Nc1ncnc2occ(-c3ccc(NC(=O)Nc4cc(C(F)(F)F)ccc4F)cc3)c12,cell-free assay,,,20 µM,remaining signal,0%
C[C@@]1(Cc2ccc(C#N)cc2)C(=O)N(c2cc(Cl)cc(Cl)c2)c2ncc(C(=O)NC3(c4nc(C5CCC5)no4)CC3)n21,cell-free assay,,competition with immobilised ligand,1 µM,remaining binding,100%
Cc1sc(C(=O)NC2COC2)cc1-n1cc(NC(=O)Nc2c(F)cccc2Cl)cn1,enzyme activity,inhibitor,,10 µM,remaining activity,91.7%
CCN(CC)c1ccc(C2=NNC(=O)CC2C)cc1[N+](=O)[O-] (stereo not drawn),enzyme activity,inhibitor,,10 µM,remaining activity,115%
C[C@H](NC(=O)c1cnc2n1[C@](C)(Cc1ccc(C#N)cc1)C(=O)N2c1cc(Cl)c(F)c(Cl)c1)C(=O)NC1(c2ccccn2)CC1,cell-free assay,,competition with immobilised ligand,1 µM,remaining binding,100%
CCCS(=O)(=O)Nc1ccc(F)c(C(=O)c2c[nH]c3ncc(-c4ccc(Cl)cc4)cc23)c1F,enzyme activity,inhibitor,,1 µM,inhibition,< 20%
CNC(=O)c1ccc(Nc2ncc(C(F)(F)F)c(NCc3nccnc3N(C)S(C)(=O)=O)n2)cc1,cell-free assay,,competition with immobilised ligand,0.1 µM,remaining binding,87%
COc1cc2ncnc(Nc3ccc(Oc4ccccc4)cc3C)c2cc1OC,enzyme activity,inhibitor,,1 µM,inhibition,21%
O=C(Nc1cnn(-c2csc(C(=O)NC3COC3)c2)c1)Nc1ccccc1Cl,enzyme activity,inhibitor,,5 µM,remaining activity,103%
Cc1ccc(Nc2nccc(N(C)c3ccc4c(C)n(C)nc4c3)n2)cc1S(N)(=O)=O,enzyme activity,inhibitor,,0.3 µM,inhibition,17%
O=C(O)c1cc(-c2ccc(C3CCNCC3)cc2)c2ccc(-c3ccc(C(F)(F)F)cc3)cc2c1,cell-free assay,,competition with immobilised ligand,1 µM,remaining binding,100%
Cc1ccc(NC(=O)c2ccc(C)c(C(F)(F)F)c2)cc1C#Cc1nn(C2CCC(O)CC2)c2ncnc(N)c12 (stereo not drawn),cell-free assay,,,10 µM,remaining signal,2%
Clc1ccc(Nc2nnc(Cc3ccncc3)c3ccccc23)cc1,cell-free assay,,,0.5 µM,remaining signal,100%
COc1cc(-c2cc(-c3ccc(N4CCNCC4)cc3)cnc2C)cc(OC)c1OC,enzyme activity,inhibitor,,0.1 µM,inhibition,3%
N#CCCc1ccc2c(c1)-c1[nH]c3ccc([N+](=O)[O-])cc3c1CC(=O)N2,cell-free assay,,,0.5 µM,remaining signal,105%
CC(C)(C)c1nc(-c2cccc(NS(=O)(=O)c3c(F)cccc3F)c2F)c(-c2ccnc(N)n2)s1,enzyme activity,inhibitor,radiometric,1 µM,remaining activity,105%
Cc1nc(Cc2cccc(C(F)(F)F)c2)sc1-c1ccc(C(N)=O)nc1,cell-free assay,,competition with immobilised ligand,1 µM,remaining binding,100%
O=C1NC(=O)c2cc(Nc3ccc(F)cc3)c(Nc3ccc(F)cc3)cc21,cell-free assay,,,0.5 µM,remaining signal,95.5%
O=C(NCc1ncc(C(F)(F)F)cc1Cl)c1ccc2c(c1)C1(CCS(=O)(=O)CC1)[C@@H](C1CC1)N2S(=O)(=O)c1ccc(F)cc1,cell-free assay,,competition with immobilised ligand,1 µM,remaining binding,100%
Cc1ccc(C(=O)Nc2ccc(CN3CCN(C)CC3)c(C(F)(F)F)c2)cc1C#Cc1cnc2cccnn12,cell-free assay,,,23.5 nM,remaining signal,0.9%
CNC(=O)c1cc(Oc2ccc(NC(=O)Nc3ccc(Cl)c(C(F)(F)F)c3)cc2)ccn1,enzyme activity,inhibitor,,10 µM,inhibition,89%
